This note sets out measurements from PubChem BioAssay AID617 (SRMLSC, 2007).

SMILES strings stand for the structures.

The test relates to E. coli BW25113 ΔtolC growth inhibition, OD615. In words: E. coli ΔtolC antibacterial growth inhibition – strain BW25113 ΔtolC::kan, dose response (AID 617). The essentials:
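Test system: E. coli BW25113 ΔtolC::kan bacteria | Amount: 1:1000 diluted subculture inoculum | Medium: LB plus kanamycin | Timing: 20 h exposure at 37 °C | Signal: Absorbance at 615 nm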
For the compound `COc1cc(NS(=O)(=O)c2ccc(NC(=O)COc3ccccc3Cl)cc2)nc(OC)n1`, the IC50 was 24.6 µM.
Regarding `Cc1cccc(N=c2oc3cc(O)ccc3cc2C(N)=O)c1`, the IC50 is 23 µM.
In the case of `CCOC(=O)C1CCN(c2ncnc3c2oc2ccc(Br)cc23)CC1`, the IC50 is 12.8 µM.
Turning to `Cc1nc(N2CCN(c3ccccc3)CC2)nc2c1C(=O)CCC2`, the IC50 was 26.6 µM.
In the case of `Cc1cc(C)c(C#N)c(SCC(=O)OC2CCCCC2)n1`, the IC50 was 19.1 µM.
For the compound `Cc1nc2ccc(C(C(F)(F)F)(C(F)(F)F)C(F)(F)F)cc2[nH]1`, the IC50 is 33.4 µM.
The value for `CCc1ccccc1NS(=O)(=O)c1ccc2[nH]cc(C(=O)NCc3ccco3)c(=O)c2c1` was 22 µM; that for `CC(C)C(c1nnnn1C1CCCC1)N1c2ccccc2CC1C` (stereo unspecified) was 20.8 µM; that for `Cc1cc(NC(=O)Cn2nnc3sc4c(c3c2=O)CCC(C(C)(C)C)C4)no1` (stereo unspecified) was 7.77 µM.
With `COc1ccc(-c2cc(C(=O)N3CCc4ccccc4C3)no2)cc1OC`, the concentration for half-maximal inhibition (IC50) is 16.6 µM.
In the case of `Cc1cccc(-c2nc(CS(=O)CC(=O)NCCCSC3CCCCC3)c(C)o2)c1` (stereo unspecified), the half-maximal inhibitory concentration (IC50) is 10.1 µM.
In the case of `c1csc(-c2noc(COc3ccc4c(c3)CCCC4)n2)c1`, the IC50 is 18.4 µM.
Take `CCCCCSc1nnc(-c2cc(Br)ccc2N)c(=O)[nH]1`: the IC50 is 5.1 µM.
Take `COc1ccc2[nH]c3c(=O)n(CCCCC(=O)NCCN4CCCC4)c(=S)[nH]c3c2c1`: the IC50 is 17.4 µM.
Under `COc1ccc(NS(=O)(=O)c2ccc3oc4ccccc4c3c2)cn1` stands 5.62 µM; under `Cc1cc(C)c2cc(CN(CCO)C(c3nnnn3Cc3ccc(F)cc3)C(C)C)c(=O)[nH]c2c1` (stereo unspecified), 21.7 µM; under `CCn1cc(C(=O)OCC(=O)OC2CC(C)CCC2C(C)C)c(=O)c2ccc(C)nc21` (stereo unspecified), 7.52 µM.
Take `Cc1ccc(Nc2nc(N)nc(CN3CCN(c4ccccc4)CC3)n2)cc1Cl`: the half-maximal inhibitory concentration (IC50) is 5.97 µM.
As for `CCn1nc(-c2ccccc2)nc2c(=O)n(C)c(=O)nc1-2`, the IC50 was 2.8 µM.
With `CC1CCc2c(C(=O)Oc3cccc(-n4cnnn4)c3)csc2C1` (stereo unspecified), the IC50 is 20.2 µM.
Turning to `CC(=O)c1sc(NC(=O)C2(F)C(F)(F)C(F)(F)C(F)(F)C(F)(F)C2(F)F)nc1C`, the IC50 was 0.92 µM.
For `CCC1(C)Cc2ccccc2-c2nc3n(c(=O)c21)CCCCC3` (stereo unspecified), the concentration for half-maximal inhibition (IC50) was 15.8 µM.
Turning to `Cc1cccn2c(=O)c3c(nc12)N1CCC(Cc2ccccc2)CC1C1(C3)C(=O)N(C)C(=O)N(C)C1=O` (stereo unspecified), the IC50 was 17.7 µM.
For the compound `CC1CCc2nc(NC(=O)c3cc(C(C)(C)C)nn3C)sc2C1` (stereo unspecified), the concentration for half-maximal inhibition (IC50) is 12.4 µM.
`CCOC(=O)c1cnc(-n2nc(C)cc2C)nc1NC1CCCCC1`: the IC50 was 0.54 µM.
Under `CC(C)c1nc(N2CCOCC2)c(C#N)c2c1CCCC2` stands 18 µM; under `c1ccc(CCN2CCN(c3ncnc4c3cnn4-c3ccccc3)CC2)cc1`, 10.6 µM; under `Clc1ccc(OCc2nn3c(C4CCCCC4)nnc3s2)cc1`, 9.82 µM.
For the compound `CC(C)C(C(=O)NCc1ccco1)N(C(=O)CNS(=O)(=O)c1ccc(Cl)cc1)C1CCCC1` (stereo unspecified), the half-inhibitory concentration (IC50) is 24.8 µM.
As for `COc1ccc(OCC(O)CNc2ccc(Br)cc2)cc1` (stereo unspecified), the IC50 is 12.7 µM.
Take `Clc1ccc(OCCN2CCN(c3ncnc4sccc34)CC2)cc1`: the IC50 is 16.1 µM.
`O=C(NCc1ccccc1)c1c[nH]c2ccc(S(=O)(=O)Nc3ccc4c(c3)OCCO4)cc2c1=O`: the IC50 is 9.4 µM.
On to `CC(C)N1CCC2(CC1)N=C(c1ccc3c(c1)OCO3)CC(c1cc(Cl)ccc1O)N2` (stereo unspecified), for which the IC50 was 9.86 µM.
The value for `COc1cc(-c2nc(-c3cccc(C)c3)no2)cc(OC)c1OC` was 12.2 µM; that for `CCCCOc1ccc(S(=O)(=O)n2c(C)nc3ccccc32)cc1` was 11.4 µM.
For `CCCCCn1c(CN2CCN(c3cccc(Cl)c3)CC2)nc2c1c(=O)n(C)c(=O)n2C`, the 50% inhibitory concentration (IC50) is 15.2 µM.
On to `O=C(CSc1nnc(Cc2cccs2)n1Cc1ccco1)Nc1ccc(Br)cc1`, for which the IC50 is 5.74 µM.
Under `COc1cccc(-c2cc(C(=O)N3C(C)CCCC3C)no2)c1` (stereo unspecified) stands 32.8 µM; under `CCc1nc2ccccc2c(=O)n1NC(=O)c1c(O)c2ccccc2[nH]c1=O`, 5.7 µM; under `COc1ccc(C(=O)C(CN2CCOCC2)c2ccccc2)cc1F` (stereo unspecified), 17.7 µM.
Under `N#CCSc1n[nH]c2nc3c(c(=O)n12)C1(CCCC1)Cc1ccccc1-3` stands 4.21 µM.
With `CC1=C(C(=O)OCC(C)C)C(c2cc3c(cc2Br)OCO3)NC(=O)N1C` (stereo unspecified), the half-inhibitory concentration (IC50) was 18.1 µM.
With `CCOC(=O)c1cnc(-n2cc(C)cn2)nc1Nc1ccccc1OCC`, the half-inhibitory concentration (IC50) is 16 µM.
In the case of `COC(=O)C1=C(C)N(C)C(C)=C(C(=O)OC)C1c1ccc(F)c(Br)c1`, the half-maximal inhibitory concentration (IC50) is 20 µM.
Consider `CCn1cc(Br)c(C(=O)Nc2ccc(C(=O)OC(C)C)cc2)n1`, for which the IC50 is 12.3 µM.
`CC(=O)Nc1cccc(NC(=O)c2oc3ccccc3c2C)c1`: the IC50 is 8.33 µM.
For the compound `Cc1ccc(C2C(S(C)(=O)=O)=C(O)C(=O)N2c2ccccc2)cc1` (stereo unspecified) (tested in a mixture with another compound), the IC50 is 4.81 µM.
`C(=C\c1ccccc1)/CSc1nnc(-c2ccccn2)n1Cc1ccco1`: the IC50 was 12 µM.
The value for `CC1CCCCN1S(=O)(=O)c1ccc(C(=O)Nc2nnc(-c3cccs3)o2)cc1` (stereo unspecified) was 0.24 µM; that for `O=C(Nc1ccccc1N1CCCCC1)c1cccc(F)c1` was 15.2 µM; that for `COc1cccc(N2CC(C(=O)Nc3ccc(C(=O)OC(C)C)cc3)CC2=O)c1` (stereo unspecified) was 15 µM.
Turning to `O=C(NCc1ccc2c(c1)OCO2)c1ccc(-c2ccc(Cl)cc2)o1`, the half-inhibitory concentration (IC50) was 5.02 µM.
Under `CCCN(CCC)C(=O)CSc1nc2ccccc2c(=O)n1C1CCCC1` stands 14.2 µM.
In the case of `Cc1ccc(-c2nnc(SCC(=O)N3CC(C)CC(C)C3)o2)cc1C` (stereo unspecified), the IC50 was 12.9 µM.
In the case of `CCCc1nc2ccccc2c(=O)n1NC(=O)c1c(O)c2ccccc2[nH]c1=O`, the concentration for half-maximal inhibition (IC50) was 5.73 µM.
The value for `COc1ccc(C2(O)CC3CCC(C2)N3c2cc(C)nc(-c3ccccc3)n2)cc1` (stereo unspecified) was 11.7 µM; that for `Cc1ccnc(N2CCC(C(=O)Nc3cccc(C(F)(F)F)c3)CC2)n1` was 82.2 µM; that for `CCN(CC)c1ccc(C(=O)n2cnc3ccccc32)cc1` was 15 µM.
On to `CCOC(=O)C1C(=O)C=C(c2ccc(OC)cc2)CC1c1ccco1` (stereo unspecified), for which the half-maximal inhibitory concentration (IC50) was 11.6 µM.
`COc1ccc(CN(C(=O)CN2C(=O)C(C)Oc3ccccc32)C2CCCC2)c(OC)c1` (stereo unspecified): the IC50 is 28.1 µM.
Consider `COc1ccc(-n2cnc3cc(NCc4cccs4)ccc32)cc1`, for which the 50% inhibitory concentration (IC50) is 10.6 µM.
As to `Cn1c(=O)c2c(SCc3cccnc3)nc(CC(C)(C)C)nc2n(C)c1=O`, the IC50 is 8.18 µM.
For `CCc1cc2c3c(c(=O)oc2cc1O)CCCC3`, the IC50 was 33 µM.
Under `N#C/C(=C\c1ccc[nH]1)Sc1nc2ccccc2s1` stands 4.28 µM; under `O=C(Nc1ccc2nc(-c3cccs3)[nH]c2c1)c1ccco1`, 82.7 µM; under `Cn1c(=O)n(CCc2ccccc2)c(=O)c2c1nc1n2CCCN1CCc1ccccc1`, 10.5 µM.
The value for `Cn1c(=O)c2c(nc(N3CCCCCC3)n2Cc2cccc3ccccc23)n(C)c1=O` was 7.33 µM.
In the case of `CCN(CCNC(=O)C1CCN(Cc2nc(-c3cccc(Cl)c3)oc2C)CC1)c1ccccc1`, the IC50 is 8.04 µM.
The value for `CCC(c1nnnn1C1CCCCC1)N(Cc1ccco1)Cc1cc2ccc(OC)cc2[nH]c1=O` (stereo unspecified) was 13.3 µM.
As to `Cc1cccc(N2CCN(C(=O)c3cc4n(n3)C(C(F)(F)F)CC(c3ccco3)N4)CC2)c1C` (stereo unspecified), the IC50 was 6.74 µM.
As for `Fc1cccc(-c2cc3nc4c(c(N5CCOCC5)n3n2)CCCC4)c1`, the IC50 was 18.4 µM.
The value for `CSc1nc(-c2ccccc2)nc(N2CCCC2)c1C(C)=O` was 12.7 µM.
`Clc1ccc(OCCn2ccnc2)c2ccccc12`: the IC50 is 5.58 µM.
The value for `CCc1nc(N2CCCCC2)c2oc3ccccc3c2n1` was 16.2 µM; that for `Cc1noc(C)c1C(=O)Nc1sc(C)c(-c2ccccc2)c1C#N` was 9.36 µM.
Take `Cc1nn(-c2ccccc2)c(Cl)c1C1C(C#N)=C(N)Oc2c1c(=O)oc1ccccc21` (stereo unspecified): the IC50 is 12 µM.
For `O=C(Nc1cccc2cccnc12)c1ccc(Br)o1`, the IC50 was 10.6 µM.
Consider `COc1ccc(CCNC(=O)c2cc3sc(Cl)cc3n2C)cc1OC`, for which the IC50 was 30.8 µM.
For the compound `CC1CCN(C(=O)c2ccc(COc3ccccc3Cl)o2)CC1`, the 50% inhibitory concentration (IC50) is 11.1 µM.
Under `CCn1c(N2CCN(C(=O)C34CC5CC(CC(C5)C3)C4)CC2)nc2ccccc21` stands 17.2 µM; under `CCC(C)(C)n1nnnc1C(c1cc2ccc(OC)cc2[nH]c1=O)N1CCc2ccccc2C1` (stereo unspecified), 17.1 µM; under `COC(=O)c1cn(NC(=O)c2cnccn2)c(=O)c2ccccc12`, 2.44 µM.
Regarding `CCOC(=O)N1CCN(c2nc3ccccc3nc2C(C#N)S(=O)(=O)c2ccc(C)cc2)CC1` (stereo unspecified), the concentration for half-maximal inhibition (IC50) is 7.88 µM.
With `OC(COc1ccc2ccccc2c1Br)Cn1ccnc1` (stereo unspecified), the half-inhibitory concentration (IC50) is 7.54 µM.
The value for `C=CCn1c(SCC(=O)Nc2nc3ccccc3s2)nnc1-c1ccccc1O` was 8.28 µM.
Under `CCCCOn1c(C)c(C(=O)OCC)c2c3nonc3ccc21` stands 18.4 µM.
For the compound `CC1CCN(c2nc3ccccc3nc2C(C#N)S(=O)(=O)c2ccccc2)CC1` (stereo unspecified), the IC50 is 9.39 µM.
As to `Cc1ccccc1CSc1nc2n(n1)C(c1cccs1)C1=C(CCCC1=O)N2` (stereo unspecified), the IC50 was 8.42 µM.
The value for `N=C(N)c1c(O)n(C2CCCCC2)c(=O)n(C2CCCCC2)c1=O` was 5.79 µM; that for `C=C(C)COc1ccc(-c2[nH]ncc2Oc2ccccc2OCC)c(O)c1` was 6.14 µM; that for `CCOC(=O)c1cc2c(ccn2C)n1Cc1ccccc1C` was 27.3 µM.
As for `CCOC(=O)N1CCc2c(sc(NC(=O)c3ccc(Cl)s3)c2C(N)=O)C1`, the IC50 was 5.13 µM.
Consider `COc1ccc(C(C(O)C(=O)c2c[nH]c3ccccc23)N2CCN(c3ccccc3)CC2)cc1` (stereo unspecified), for which the IC50 is 7.52 µM.
Under `c1ccc(-c2nc(N3CCCCCC3)c3ccccc3n2)nc1` stands 1.68 µM; under `CCOC(=O)Cc1csc(NC(=O)c2csc3c2CCCC3)n1`, 16.4 µM.
With `CCOc1ccccc1-c1nn2c(Cc3ccccc3)nnc2s1`, the concentration for half-maximal inhibition (IC50) is 0.76 µM.
